Laboratory results as given in ChEMBL document CHEMBL1136621 (Bioorg Med Chem Lett, 2003).
One block for each molecule: values may come before it.

Tests used:
[1] = biological target: Cytidine deaminase (Homo sapiens) (UniProt P32320); assay: Susceptibility to Cyd deaminase at a substrate concentration of 2.0 mM
[2] = biological target: T1, Thymidine phosphorylase (Homo sapiens) (UniProt P19971); assay: Susceptibility to thymidine phosphorylase (ThdPase) at a substrate concentration of 1.0 mM
T1 sequence (whole entry): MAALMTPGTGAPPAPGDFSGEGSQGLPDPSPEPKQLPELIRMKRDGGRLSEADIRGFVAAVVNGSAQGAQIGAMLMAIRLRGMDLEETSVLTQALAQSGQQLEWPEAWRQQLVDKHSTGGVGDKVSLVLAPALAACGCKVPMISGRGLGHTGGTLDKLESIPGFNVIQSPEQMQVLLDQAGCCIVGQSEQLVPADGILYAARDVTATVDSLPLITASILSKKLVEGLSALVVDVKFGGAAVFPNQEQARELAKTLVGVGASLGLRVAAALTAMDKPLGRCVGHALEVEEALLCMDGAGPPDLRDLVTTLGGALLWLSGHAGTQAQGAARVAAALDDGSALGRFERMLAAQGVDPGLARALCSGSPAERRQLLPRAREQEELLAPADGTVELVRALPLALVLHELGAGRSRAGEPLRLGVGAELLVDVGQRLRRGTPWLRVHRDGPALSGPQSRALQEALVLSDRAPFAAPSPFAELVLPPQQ

[3] = biological target: T2, Dihydropyrimidine dehydrogenase [NADP(+)] (Homo sapiens, UniProt Q12882); assay: Inhibitory activity against dihydropyrimidine dehydrogenase (DPD)
T2 sequence (Q12882 whole entry): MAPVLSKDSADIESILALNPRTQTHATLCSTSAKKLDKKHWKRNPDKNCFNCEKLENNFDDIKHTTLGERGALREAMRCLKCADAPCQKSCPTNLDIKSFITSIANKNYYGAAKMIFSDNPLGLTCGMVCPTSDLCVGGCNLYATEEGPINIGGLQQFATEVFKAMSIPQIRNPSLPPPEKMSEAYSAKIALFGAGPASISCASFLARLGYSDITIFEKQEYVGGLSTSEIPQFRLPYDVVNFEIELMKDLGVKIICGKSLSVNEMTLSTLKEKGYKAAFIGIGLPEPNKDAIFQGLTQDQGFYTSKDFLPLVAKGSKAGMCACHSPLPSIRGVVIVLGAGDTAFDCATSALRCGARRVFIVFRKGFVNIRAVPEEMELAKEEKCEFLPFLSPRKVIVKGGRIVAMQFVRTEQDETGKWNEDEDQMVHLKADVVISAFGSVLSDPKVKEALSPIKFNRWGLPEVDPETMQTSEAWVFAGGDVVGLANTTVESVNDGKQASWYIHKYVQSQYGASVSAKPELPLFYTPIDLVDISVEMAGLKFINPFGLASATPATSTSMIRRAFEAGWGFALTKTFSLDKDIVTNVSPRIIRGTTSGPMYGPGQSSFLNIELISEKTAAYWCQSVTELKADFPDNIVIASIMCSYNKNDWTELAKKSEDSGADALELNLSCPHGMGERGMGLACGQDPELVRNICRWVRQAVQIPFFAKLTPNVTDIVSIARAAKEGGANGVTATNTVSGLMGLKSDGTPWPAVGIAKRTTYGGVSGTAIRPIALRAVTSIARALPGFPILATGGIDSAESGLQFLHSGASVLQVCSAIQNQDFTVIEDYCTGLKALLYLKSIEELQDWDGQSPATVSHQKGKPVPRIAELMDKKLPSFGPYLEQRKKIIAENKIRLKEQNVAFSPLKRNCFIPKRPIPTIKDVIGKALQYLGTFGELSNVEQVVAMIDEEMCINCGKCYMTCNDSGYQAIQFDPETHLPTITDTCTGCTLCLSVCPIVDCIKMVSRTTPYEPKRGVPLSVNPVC

Cocaine esterase [4] = biological target: T3, Cocaine esterase (Homo sapiens, UniProt O00748); assay: Susceptibility to carboxylesterase in human intestine at a concentration 2.5 mM; type: tissue-based; conditions: 2500 µM
T3 sequence (O00748 whole entry): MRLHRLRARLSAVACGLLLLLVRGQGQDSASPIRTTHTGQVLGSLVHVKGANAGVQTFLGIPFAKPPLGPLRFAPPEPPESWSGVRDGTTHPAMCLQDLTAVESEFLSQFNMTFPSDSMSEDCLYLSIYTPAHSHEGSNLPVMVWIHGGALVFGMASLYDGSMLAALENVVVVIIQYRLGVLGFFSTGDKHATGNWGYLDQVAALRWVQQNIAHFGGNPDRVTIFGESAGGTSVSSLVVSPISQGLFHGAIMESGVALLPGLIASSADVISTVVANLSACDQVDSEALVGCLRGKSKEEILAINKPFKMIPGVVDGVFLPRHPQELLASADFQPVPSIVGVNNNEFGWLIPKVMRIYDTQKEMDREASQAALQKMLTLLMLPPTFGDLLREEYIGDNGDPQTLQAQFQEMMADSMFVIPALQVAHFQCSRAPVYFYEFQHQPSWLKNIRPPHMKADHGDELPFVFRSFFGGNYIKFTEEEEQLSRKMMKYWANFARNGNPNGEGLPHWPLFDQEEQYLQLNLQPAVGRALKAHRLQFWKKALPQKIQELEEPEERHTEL
How it was run: (§1)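 Crude enzyme extracts from human liver and intestine; substrate at 2.5 mM. Conversion rate expressed as nmol/mg protein/h. L/I is the ratio of the liver rate to the intestine rate.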

Cocaine esterase [5] = biological target: T3, Cocaine esterase; assay: Susceptibility to carboxylesterase in human liver at a concentration 2.5 mM; type: tissue-based; conditions: 2500 µM; how it was run: as §1
[6] = test system: carboxylesterase (Homo sapiens); assay: Relative susceptibility to human carboxylesterase in liver and intestine (L/I ratio)
Lung carcinoma cell line = assay: Antitumor activity in human lung carcinoma; type: functional
Mus musculus [7] = assay: Tumour concentration of 5-FU in HT-3 (human cervical cancer) xenograft mice at 135 mg/kg oral dose; type: functional
Mus musculus [8] = assay: Plasma concentration of 5-FU in HT-3 (human cervical cancer) xenograft mice at 135 mg/kg oral dose; type: functional, organism-based; parameters: dose 135 mg/kg
Mus musculus [9] = assay: Plasma concentration of 5-FU in HT-3 (human cervical cancer) xenograft mice at 33.7 mg/kg oral dose co-administered with 135 mg/kg Capecitabine; type: functional, organism-based
Homo sapiens [10] = species on record: Homo sapiens; assay: Susceptibility to human liver enzyme at a concentration 2.5 mM; type: functional; how it was run: as §1
Homo sapiens [11] = species on record: Homo sapiens; assay: Susceptibility to human intestine enzyme at a concentration 2.5 mM; type: functional; how it was run: as §1
[12] = Stability in serum determined 1 hour after treatment; type: ADME, cell-free; conditions: read-out: Stability
How it was run: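 Compound incubated in serum; stability reported as the percentage remaining after 1 h.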

[13] = Stability at pH 2.0-7.4 determined 2 hours after treatment; type: physicochemical; conditions: buffer, read-out: Stability
How it was run: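 Compound held in aqueous solution at pH 2.0–7.4 for 2 h at 37 °C. Stability reported as the percentage of compound remaining.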

[14] = Ratio of tumor and plasma 5-FU concentration in HT-3 (human cervical cancer) xenograft mice on co-administration with Capecitabine; type: functional
Mus musculus [15] = assay: Tumour concentration of 5-FU in HT-3 (human cervical cancer) xenograft mice at 33.7 mg/kg oral dose co-administered with 135 mg/kg Capecitabine; type: functional
Mus musculus [16] = assay: Tumour concentration of 5-FU in HT-3 (human cervical cancer) xenograft mice at 1.38 mg/kg oral dose co-administered with 135 mg/kg Capecitabine; type: functional

Cytidine deaminase (Homo sapiens), sequence (P32320 whole entry): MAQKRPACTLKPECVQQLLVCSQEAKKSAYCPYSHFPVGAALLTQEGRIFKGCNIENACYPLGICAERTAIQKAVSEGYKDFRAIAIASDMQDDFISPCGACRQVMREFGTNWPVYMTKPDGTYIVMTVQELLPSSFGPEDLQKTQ

Relative susceptibility [1]: 0.034
SMILES: C#Cc1cn([C@@H]2O[C@H](C)[C@@H](O)[C@H]2O)c(=O)nc1N

Relative susceptibility [2]: 2.3
SMILES: C[C@H]1O[C@@H](n2cc(I)c(=O)[nH]c2=O)[C@H](O)C1O (single isomer, unassigned)

IC50 [3]: 0.2 µM
SMILES: N#Cc1c[nH]c(=O)[nH]c1=O

Susceptibility (Cocaine esterase [4]): < 5 nmol/mg protein/h | Susceptibility (Cocaine esterase [5]): 110 nmol/mg protein/h | Susceptibilty Ratio (Liver/Intestine) [6]: > 22
SMILES: C=Cc1cn([C@@H]2O[C@H](C)[C@@H](O)[C@H]2O)c(=O)nc1NC(=O)OCCCCC

Relative susceptibility [1]: 0.14
SMILES: C=Cc1cn([C@@H]2O[C@H](C)[C@@H](O)[C@H]2O)c(=O)nc1N

Susceptibility (Cocaine esterase [4]): 5.3 nmol/mg protein/h | Susceptibility (Cocaine esterase [5]): 79 nmol/mg protein/h
SMILES: CCCCCOC(=O)Nc1nc(=O)n([C@@H]2O[C@H](C)[C@@H](O)[C@H]2O)cc1F [CAPECITABINE]
Activity (Lung carcinoma cell line): 377 mg/kg | Tumour_[5-FU] (Mus musculus [7]): 3.5 nmol/g | Plasma [5-FU] (Mus musculus [8]): 0.62 nmol/mL

Relative susceptibility [2]: < 0.01
SMILES: C[C@H]1O[C@@H](n2cc(Cc3cccc(OCc4ccccc4)c3)c(=O)[nH]c2=O)[C@H](O)C1O (single isomer, unassigned)

remaining at 1 h [12]: 61% | remaining at 2 h [13]: 100%
SMILES: C=Cc1cn([C@@H]2O[C@H](C)[C@@H](OC(C)=O)[C@H]2OC(C)=O)c(=O)nc1N
Plasma [5-FU] (Mus musculus [9]): 1 nmol/mL | Susceptibility (Homo sapiens [10]): 130 nmol/mg protein/h | Susceptibility (Homo sapiens [11]): 28 nmol/mg protein/h | Ratio_tumour/plasma [14]: 13 | Tumour_[5-FU] (Mus musculus [15]): 13 nmol/g

Relative susceptibility [2]: 1
SMILES: C[C@H]1O[C@@H](n2cc(F)c(=O)[nH]c2=O)[C@H](O)C1O (single isomer, unassigned)

Relative susceptibility [2]: 0.2
SMILES: C=Cc1cn([C@@H]2O[C@H](C)C(O)[C@H]2O)c(=O)[nH]c1=O (single isomer, unassigned)

IC50 [3]: 0.043 µM
SMILES: Oc1ncc(/C=C/c2ccccc2)c(O)n1

IC50 [3]: 0.014 µM
SMILES: C#Cc1c[nH]c(=O)[nH]c1=O

Relative susceptibility [2]: 5
SMILES: C#Cc1cn([C@@H]2O[C@H](C)C(O)[C@H]2O)c(=O)[nH]c1=O (single isomer, unassigned)

Relative susceptibility [2]: < 0.01
SMILES: C[C@H]1O[C@@H](n2cc(C#N)c(=O)[nH]c2=O)[C@H](O)C1O (single isomer, unassigned)

IC50 [3]: 0.097 µM
SMILES: O=c1[nH]cc(Cc2cccc(OCc3ccccc3)c2)c(=O)[nH]1

Susceptibility (Cocaine esterase [4]): 18 nmol/mg protein/h | Susceptibility (Cocaine esterase [5]): 90 nmol/mg protein/h | Susceptibilty Ratio (Liver/Intestine) [6]: 5
SMILES: CCCCCOC(=O)Nc1nc(=O)n([C@@H]2O[C@H](C)[C@@H](O)[C@H]2O)cc1I

Relative susceptibility [1]: 1
SMILES: C[C@H]1O[C@@H](n2cc(F)c(N)nc2=O)[C@H](O)[C@@H]1O

Relative susceptibility [2]: < 0.01
SMILES: C[C@H]1O[C@@H](n2cc(/C=C/c3ccccc3)c(=O)[nH]c2=O)[C@H](O)C1O (single isomer, unassigned)

IC50 [3]: 0.22 µM
SMILES: O=c1[nH]cc(I)c(=O)[nH]1

IC50 [3]: 0.089 µM
SMILES: C=Cc1cnc(O)nc1O
Tumour_[5-FU] (Mus musculus [16]): 12 nmol/g | Ratio_tumour/plasma [14]: 3.8

Relative susceptibility [1]: 0.33
SMILES: C[C@H]1O[C@@H](n2cc(I)c(N)nc2=O)[C@H](O)[C@@H]1O
